Compound activity: PubChem BioAssay, several laboratories
Platelet DG rel = inhibitors of platelet dense granule secretion, primary screen, cell-based, MLPCN, human platelets; 0.22% of 300,000 active; human platelet-rich plasma, SFLLRN dense granule ATP release, luminescence; inhibition, %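 (compounds screened at 7.5 µM in platelet-rich plasma)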;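 active = mean replicate score, as percent of positive control, at or above 50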
SENP6 block = SENP6 protease inhibitors, primary screen, biochemical, luminescence, uHTS; Sentrin-specific protease 6 (Homo sapiens), Q9GZR1; Recombinant SENP6 catalytic domain, aminoluciferin luminescence; inhibition, % at 10 µM; 1.8% of 330,000 active; AID 2599, 2010;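 active = inhibition above about 50% at the single tested dose, limit read from the data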;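 also: plate controls were DMSO wells with enzyme for no effect and DMSO wells lacking enzyme for full effect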
SENP8 block-1 = SENP8 protease inhibitors, primary screen, biochemical, luminescence. 1.2% of 330,000 active. AID 2540, 2010. inhibition, % at 10 µM. purified SENP8, Z-RLRGG-aminoluciferin cleavage. Sentrin-specific protease 8 (Homo sapiens), Q96LD8; in the data active = inhibition above about 50%
SENP1 FRET inh = human SENP1 catalytic domain inhibitors, primary screen, biochemical, FRET, uHTS; recombinant SENP1 catalytic domain, CyPet-SUMO1-YPet FRET cleavage; inhibition, % at 10 µM; 0.21% of 360,000 active;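 active = inhibition at least 30% at 10 µM, raw YFP signal under a set limit, fluorescence ratio 0.5 to 1.5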;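 also: 0% = enzyme with DMSO and 100% = no enzyme wells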
Target sequence (Q9P0U3 419-644 limits assumed): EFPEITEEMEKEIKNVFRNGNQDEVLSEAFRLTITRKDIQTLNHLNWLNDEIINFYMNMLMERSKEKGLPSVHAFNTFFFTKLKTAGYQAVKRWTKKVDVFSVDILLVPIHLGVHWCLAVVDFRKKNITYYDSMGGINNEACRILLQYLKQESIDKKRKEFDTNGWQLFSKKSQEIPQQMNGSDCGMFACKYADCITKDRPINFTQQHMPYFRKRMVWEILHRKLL
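Material: hSENP1 catalytic domain, recombinant; medium: Tris pH 8 with BME, BSA, NP40 and catalase; compound: single concentration of 10 µM compound, 0.5% DMSO final; technique: FRET read of cyan and yellow fluorescence; timing: 50 min enzyme reaction, room temperature, light-protected; reagent: SFCypet-SUMO1-SFYpet substrate at 25 nM; control set: no-enzyme low, enzyme-DMSO high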
SENP8 block-2 = human SENP8 protease inhibitors, primary screen, biochemical, fluorescence, Nedd8 protein substrate, uHTS. Sentrin-specific protease 8 (Homo sapiens), Q96LD8. recombinant SENP8. inhibition, % at 20 µM. 0.64% of 360,000 active. AID 602440, 2012; in the data active = inhibition mostly above about 40%, no sharp cut-off; inactive = mostly below about 27%
SENP7 inh = SENP7 protease inhibitors, primary screen, biochemical, luminescence, uHTS; Sentrin-specific protease 7 (Homo sapiens), Q9BQF6; recombinant SENP7, Z-RLRGG-aminoluciferin luminescence, 40 min; inhibition, % at 5 µM; 1.5% of 330,000 active;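 active = inhibition above about 50% at the single test dose, limit read from the data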;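 also: plate controls were DMSO with enzyme for no effect and no enzyme buffer wells for full effect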
Target sequence (Q9BQF6 706-1050 limits assumed): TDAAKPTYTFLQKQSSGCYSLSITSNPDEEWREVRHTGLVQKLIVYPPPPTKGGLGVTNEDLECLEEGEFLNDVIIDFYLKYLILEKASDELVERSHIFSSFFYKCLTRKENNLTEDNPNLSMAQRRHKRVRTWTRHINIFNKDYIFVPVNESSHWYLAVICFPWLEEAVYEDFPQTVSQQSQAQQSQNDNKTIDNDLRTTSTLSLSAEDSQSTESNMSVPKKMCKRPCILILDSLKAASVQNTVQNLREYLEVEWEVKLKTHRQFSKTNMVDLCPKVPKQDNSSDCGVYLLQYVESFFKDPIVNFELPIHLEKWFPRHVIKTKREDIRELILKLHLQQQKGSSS
SENP8 conf = SENP8 protease inhibitors, retest, confirmation, biochemical, luminescence, single concentration. shares compounds with SENP7 inh. Recombinant SENP8, Z-RLRGG-aminoluciferin luminescence, 60 min. inhibition, % at 12.5 µM. 40% of 6,200 active;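 active = mean inhibition across replicates above about 50%, limit read from the data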
SENP6 confirm = SENP6 protease inhibitors, confirmation, biochemical, luminescence, single concentration. AID 488915, 2010. 58% of 6,200 active. shares compounds with SENP7 inh. inhibition, % at 12.5 µM. recombinant SENP6, Z-RLRGG-aminoluciferin luminescence
SENP7 confirm = SENP7 protease inhibitors, retest, confirmation, biochemical, luminescence, single concentration. shares compounds with SENP7 inh. recombinant SENP7, Z-RLRGG-aminoluciferin luminescence, 40 min. 69% of 6,200 active. inhibition, % at 12.5 µM
Casp3 select = caspase-3 protease inhibitors, confirmation, selectivity assay for SENP inhibitor project, biochemical, single concentration; shares compounds with SENP7 inh; purified caspase-3, Z-DEVD-aminoluciferin luminescence, 60 min; inhibition, % at 12.5 µM; 60% of 6,200 active;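 active = mean inhibition above about 50%, limit read from the data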;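 also: plate controls were enzyme with DMSO for no effect and wells without caspase-3 for full effect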
Luc interf = interferes with luciferase luminescence in SENP counter-screen; shares compounds with SENP7 inh; Pre-incubated SENP8/Z-RLRGG-aminoluciferin, luciferase luminescence interference; inhibition, % at 12.5 µM; 39% of 6,200 active;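 active = mean inhibition above about 50% when retested at one dose, limit read from the data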;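 also: plate controls were DMSO wells with completed reaction for no effect and substrate without enzyme for full effect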
* marks the source's active call; other numbers are inactive results; i = inactive; x = no result given. In the library only some 2.6% were active in any assay of this set; here they are far more common.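 The calls were made as follows, unless noted: active = mean inhibition above about 50% in the one-dose retest (limit read from the data); inactive = the rest.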

SMILES	Platelet DG rel	SENP6 block	SENP8 block-1	SENP1 FRET inh	SENP8 block-2	SENP7 inh	SENP8 conf	SENP6 confirm	SENP7 confirm	Casp3 select	Luc interf
Cn1c(=O)c2cc(NC(=S)NCc3ccccc3F)ccc2n1C	x	x	x	-3	i	x	x	x	x	x	x
Cc1cccc(N=C2NC(=O)/C(=C\c3cccs3)S2)c1	-15	49	6	4	1	1	x	x	x	x	x
Cc1ccccc1/C=C1\CCCc2ccccc2C1=O	-3	88*	95*	0	2	97*	95*	98*	102*	93*	94*
Cc1ccccc1NC(=S)Nc1cccc2cnccc12	0	98*	88*	-14	-152	86*	16	33	19	10	6
O=C(Nc1ccc2c(c1)OCCO2)c1ccc(Br)cc1	3	71*	59*	1	-7	61*	71*	70*	90*	68*	50
S=C(Nc1ccc(Cl)cc1)c1nc2ccccc2[nH]1	-4	59*	41	3	9	33	13	48	92*	71*	11
COc1cc(/C=C/C(=O)OCC(=O)NCC(=O)Nc2cccc(C)c2C)ccc1OC(F)F	x	6	-5	0	-45	-1	x	x	x	x	x
Clc1nccnc1N/N=C/c1ccc(Br)cc1	40	96*	94*	0	-204	98*	97*	98*	102*	97*	96*
Fc1ccccc1Nc1nc2ccccc2o1	58*	99*	94*	1	20	97*	97*	98*	102*	97*	96*
O=C(COC(=O)Cn1cnc2ccccc21)Nc1cc(S(=O)(=O)N2CCOCC2)ccc1Cl	6	2	-4	1	9	-4	x	x	x	x	x
CCc1ccc(C2CC(=O)N(c3ccc(F)cc3)C3=C2C(=O)OC3)cc1 (stereo not drawn)	3	-9	-5	2	13	2	x	x	x	x	x
O=C(Nc1cccs1)Nc1ccccc1Br	5	50*	22	-1	5	40	31	46	75*	41	17
CC(=O)c1ccc(NS(=O)(=O)c2ccc(N)cc2)cc1	-3	-10	5	1	4	0	x	x	x	x	x
CCc1noc(C)c1C(=O)Nc1nc2ccc(S(C)(=O)=O)cc2s1	6	41	4	-7	-262	25	x	x	x	x	x
COc1ccc2cc(-c3ccccc3)c(=O)oc2c1	12	92*	75*	-2	-365	88*	15	90*	99*	86*	40
COc1cc(/C=C/C(=O)O)cc(S(=O)(=O)Nc2ccc3nc(SC)sc3c2)c1OC	0	15	-2	1	2	9	x	x	x	x	x
CCOc1ccccc1CN1CCN(CCCc2ccccc2)CC1CCO (stereo not drawn)	-1	2	-3	3	13	-3	x	x	x	x	x
CCOC(=O)C1CCN(C(=O)c2cc3c(ccc4ccccc43)o2)CC1	4	73*	56*	1	-6	56*	69*	67*	81*	53*	55*
CN(CC(=O)Nc1ccccc1Cl)C(=O)COC(=O)CSc1ccc(Cl)cc1	x	-4	-2	5	15	-1	x	x	x	x	x
O=C(/C=C/c1ccccc1Br)c1ccc2c(c1)OCO2	-9	94*	91*	2	14	92*	72*	74*	64*	60*	54*
COc1cccc(NC(=O)Nc2nc(SC)ns2)c1	3	90*	82*	1	20	77*	76*	77*	96*	76*	86*
COc1cccc(C(=O)O/N=C(\N)c2ccncc2)c1	8	-1	43	1	7	67*	47	44	78*	83*	59*
c1ccc(COc2ccc(CN3CCN(c4ccccn4)CC3)cc2)cc1	33	54*	31	2	20	9	59*	53*	72*	36	66*
N#CCc1ccc(OC(=O)c2ccncc2)cc1	11	7	5	-1	9	1	x	x	x	x	x
CC1=C(C(=O)Nc2cc(C(=O)N3CCN(c4cccc(C)c4C)CC3)ccc2C)SCCO1	17	-2	2	3	5	-3	x	x	x	x	x
SMILES	Platelet DG rel	SENP6 block	SENP8 block-1	SENP1 FRET inh	SENP8 block-2	SENP7 inh	SENP8 conf	SENP6 confirm	SENP7 confirm	Casp3 select	Luc interf
O=C(O)c1ccc(N/N=C/c2cn(Cc3ccccc3F)c3ccccc23)cc1	12	84*	88*	-9	-421	47	96*	95*	99*	44	40
O=C(NC(CO)C(=O)OCc1ccccc1)OCc1ccccc1 (stereo not drawn)	x	-19	-11	2	8	-7	x	x	x	x	x
C(=N\Nc1nc2ccccc2s1)/c1cccs1	-1	95*	89*	0	-44	93*	37	88*	100*	71*	82*
O=C(NCCc1ccc(F)cc1)c1ccc(NS(=O)(=O)c2ccc3[nH]c(=O)[nH]c3c2)cc1	-7	-1	3	0	14	-1	x	x	x	x	x
CN(C)S(=O)(=O)c1ccc(N2CCCC2)c(C(=O)NCC2CCCO2)c1 (stereo not drawn)	2	-2	11	-1	-19	-10	x	x	x	x	x
CN=c1scc(-c2ccccc2Br)n1/N=C/c1ccc[nH]1	0	9	22	x	x	1	x	x	x	x	x
CC(=O)c1sc(NC(=O)c2cccnc2Cl)nc1C	1	-11	-5	2	12	3	x	x	x	x	x
